How the values were obtained:
CYP3A [1] = target: T1, CYP3A (Homo sapiens, UniProt P08684+P20815+P24462+Q9HB55); assay: Inhibition of CYP3A in human liver microsomes assessed as substrate metabolite formation using midazolam as substrate measured after 5 mins by LC-MS/MS analysis; format: ADME; conditions: probe midazolam
How it was run: (§1)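 Pooled HLM from 16 donors were incubated at 37°C in duplicate with carfilzomib 0.01–10 µM and probe substrate at about its Km. Substrates were phenacetin, amodiaquine, diclofenac, S-mephenytoin, dextromethorphan, testosterone and midazolam. Protein was 0.1 mg/mL, or 0.05 mg/mL with midazolam. Reactions ran 5 min without preincubation, then were quenched with acetonitrile. Metabolites were measured by LC-MS/MS relative to 0.5% acetonitrile controls.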

Cytochrome P450 3A [2] = target: T2, Cytochrome P450 3A (Homo sapiens, UniProt P08684+P20815+Q9HB55+P24462); assay: Decrease in CYP3A activity in rifampin-treated human hepatocytes assessed as 6-betahydroxytestosterone formation using testosterone as substrate at 2.5 uM after 30 mins by LC-MS/MS analysis; format: ADME, cell-based, Hepatocyte; conditions: 0.5 h
How it was run: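 Hepatocytes induced 3 days with 20 µM rifampicin were exposed to fresh medium containing 2.5 µM carfilzomib for 30 min and washed once. They were then incubated with testosterone 200 µM, and 6β-hydroxytestosterone was measured by LC-MS/MS.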

[3] = Half life in human patient with relapsed solid tumor at 20 mg/m'2, iv administered on days 1, 2, 8, 9, 15 and 16 of 28-day cycle over 2 to 10 mins measured on day 1 of cycle 1 by LC-MS/MS analysis; format: ADME, organism-based; conditions: in vivo
How it was run: (§2)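 Patients with relapsed solid tumors (n=3) received carfilzomib IV at 20 mg/m2. Plasma was sampled on Days 1 and 16 of Cycle 1 before dosing, at end of administration, and at 5, 15, 30 min and 1, 2, 4 h after. Samples underwent solid phase extraction and LC-MS/MS with d10-carfilzomib internal standard over 0.100–200 ng/mL. Parameters were derived noncompartmentally (constant IV infusion model) from actual elapsed time from infusion start.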

[4] = Cmax in human patient with relapsed solid tumor at 20 mg/m'2, iv administered on days 1, 2, 8, 9 15 and 16 of 28-day cycle over 2 to 10 mins measured on day 1 of cycle 1 by LC-MS/MS analysis; format: ADME, organism-based; design: route intravenous; conditions: in vivo; how it was run: as §2
[5] = AUC last in human patient with relapsed solid tumor at 20 mg/m'2, iv administered on days 1, 2, 8, 9, 15 and 16 of 28-day cycle over 2 to 10 mins measured on day 1 of cycle 1 by LC-MS/MS analysis; format: ADME, organism-based; design: route intravenous, time 0 - last; conditions: plasma; how it was run: as §2
Cytochrome P450 3A [6] = target: T2, Cytochrome P450 3A; assay: Time-dependent inhibition of CYP3A in human liver microsomes assessed as midazolam 1'-hydroxylation using midazolam as substrate by LC-MS/MS analysis in presence of NADPH; format: ADME
How it was run: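 HLM (1.25 mg/mL for midazolam) were preincubated in duplicate with carfilzomib 0, 0.5, 1, 3, 5, 8 µM plus an NADPH-generating system for 0–30 min. Mixtures were diluted 25-fold into pH 7.4 phosphate/MgCl2/EDTA buffer containing midazolam 40 µM and NADPH system for 5 min. Residual activity by LC-MS/MS gave KI and kinact.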

Cytochrome P450 3A [7] = target: T2, Cytochrome P450 3A; assay: Decrease in CYP3A activity in human hepatocytes assessed as 6-betahydroxytestosterone formation using testosterone as substrate incubated for 3 days prior to substrate challenge for 30 mins by LC-MS/MS analysis; format: ADME, cell-based, Hepatocyte; conditions: 0.5 h
How it was run: (§3)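 Hepatocytes from 3 donors were plated on collagen I and cultured 2 days, then treated 3 days with carfilzomib (0.1–2.5 µM), 0.08% DMSO, rifampicin 20 µM or β-naphthoflavone 20 µM, renewed daily. Cells were then incubated in serum-free medium in triplicate with testosterone 200 µM (CYP3A, 30 min, 6β-hydroxytestosterone) or phenacetin 100 µM (CYP1A2, 60 min, acetaminophenol). Products were measured by LC-MS/MS and expressed relative to DMSO.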

Plasma [8] = assay: Drug metabolism in plasma of iv dosed human patient with relapsed and refractory hematological malignancies assessed as morpholino-hPhe-Leu-Phe-Leu-diol metabolite formation administered on days 1, 2, 8, 9, 15 and 16 of 28-day cycle over 2 to 10 mins by LC-MS/MS analysis; format: ADME, organism-based; conditions: in vivo
Cytochrome P450 3A [9] = target: T2, Cytochrome P450 3A; assay: Time-dependent inhibition of CYP3A in human liver microsomes assessed as midazolam 1'-hydroxylation using midazolam as substrate measured after 25-fold diution by LC-MS/MS analysis in presence of NADPH; format: ADME
How it was run: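 Pooled HLM (16 donors, mixed gender) preincubated in duplicate with carfilzomib 0, 0.5, 1, 3, 5 and 8 µM plus NADPH-generating system (1 mM NADP, 5 mM glucose-6-phosphate, 1 unit/mL G6PDH) for 0–30 min. Microsomal protein in preincubation: 2.5 mg/mL (testosterone) or 1.25 mg/mL (midazolam). Aliquots then diluted 25-fold into 50 mM potassium phosphate, 3 mM MgCl2, 1 mM EDTA, pH 7.4. Residual activity measured over 5 min with testosterone 200 µM or midazolam 40 µM plus NADPH-generating mixture, 37°C. KI and kinact derived.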

CYP3A [10] = target: T1, CYP3A; assay: Inhibition of CYP3A in human liver microsomes assessed as substrate metabolite formation using testosterone as substrate measured after 5 mins by LC-MS/MS analysis; format: ADME; conditions: probe testosterone; how it was run: as §1
[11] = AUC infinity in human patient with relapsed solid tumor at 20 mg/m'2, iv administered over 2 to 10 mins on days 1, 2, 8, 9, 15 and 16 of 28-day cycle measured on day 1 of cycle 1 by LC-MS/MS analysis; format: ADME, organism-based; design: route intravenous, time infinity; conditions: plasma; how it was run: as §2
Cytochrome P450 1A2 [12] = target: T3, Cytochrome P450 1A2 (Homo sapiens, UniProt P05177); assay: Inhibition of CYP1A2 in human liver microsomes using phenacetin as substrate after 5 mins by LC-MS/MS analysis; format: ADME; how it was run: as §1
T3 sequence (P05177 whole entry): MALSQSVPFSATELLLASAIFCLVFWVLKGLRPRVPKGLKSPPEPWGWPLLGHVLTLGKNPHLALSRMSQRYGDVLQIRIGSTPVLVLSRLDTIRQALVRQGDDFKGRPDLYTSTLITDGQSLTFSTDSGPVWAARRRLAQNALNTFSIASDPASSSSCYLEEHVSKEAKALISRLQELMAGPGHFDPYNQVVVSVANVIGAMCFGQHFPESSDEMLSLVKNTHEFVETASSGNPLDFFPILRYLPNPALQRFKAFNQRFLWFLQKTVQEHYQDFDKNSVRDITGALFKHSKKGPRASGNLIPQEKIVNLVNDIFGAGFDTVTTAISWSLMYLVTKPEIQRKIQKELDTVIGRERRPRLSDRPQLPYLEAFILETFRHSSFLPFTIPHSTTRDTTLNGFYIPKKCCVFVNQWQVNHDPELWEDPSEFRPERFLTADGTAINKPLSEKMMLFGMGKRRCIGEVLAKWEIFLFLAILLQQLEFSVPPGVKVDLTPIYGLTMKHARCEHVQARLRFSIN

Cytochrome P450 1A2 [13] = target: T3, Cytochrome P450 1A2; assay: Decrease in CYP1A2 activity in human hepatocytes assessed as acetaminophenol formation using phenacetin as substrate at 2.5 uM incubated for 3 days prior to substrate challenge for 60 mins by LC-MS/MS analysis; format: ADME, cell-based, Hepatocyte; conditions: 1 h; how it was run: as §3
Plasma [14] = assay: Drug metabolism in plasma of iv dosed human patient with relapsed and refractory hematological malignancies assessed as morpholino-hPhe-Leu metabolite formation administered on days 1, 2, 8, 9, 15 and 16 of 28-day cycle over 2 to 10 mins by LC-MS/MS analysis; format: ADME, organism-based; conditions: in vivo

IC50 at 5 min (CYP3A [1]): 1.7 µM | inhibition (INH) (Cytochrome P450 3A [2]): 14% | half-life [3]: 1 h | Cmax [4]: 2.76 µg/mL | AUC(0-t) [5]: 0.238 µg·h/mL | inhibition (INH) (Cytochrome P450 3A [6]): Active | inhibition (INH) (Cytochrome P450 3A [7]): Dose-dependent effect | Drug metabolism (Plasma [8]): metabolite_detected | inhibition (INH) (Cytochrome P450 3A [9]): Active | IC50 at 5 min (CYP3A [10]): > 10 µM | AUC(0-inf) [11]: 0.238 µg·h/mL | IC50 (Cytochrome P450 1A2 [12]): > 10 µM | inhibition (INH) (Cytochrome P450 1A2 [13]): Dose-dependent effect | Drug metabolism (Plasma [14]): metabolite_detected
Compound: CC(C)C[C@H](NC(=O)[C@H](CCc1ccccc1)NC(=O)CN1CCOCC1)C(=O)N[C@@H](Cc1ccccc1)C(=O)N[C@@H](CC(C)C)C(=O)[C@@]1(C)CO1 [CARFILZOMIB]
